Assay outcomes deposited in PubChem BioAssay by Broad Institute.
Rows were chosen to be rich in hits. Some 2.3% of all compounds tested hit in one or more screens of this group.
PDI turbidity: inhibitors of human protein disulfide isomerase; P07237; inhibition, % at 10 µM; 350,000 compounds, 0.052% hits; AID 588391; PDI insulin aggregation turbidity, A650, 90 min;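 active = mean inhibition across replicates of 30% or more, whatever share of single replicates reach that level; inconclusive = mean inhibition below 30% while every single replicate reaches 30%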
C2C12 statin: suppressors of simvastatin-induced myotoxicity in C2C12 myotubes. ATP luminescence, 48 h; scaled: DMSO 0, geranylgeraniol control 100. rescue of ATP level, % at 7.49 µM. 330,000 compounds, 0.78% hits;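 active = mean ATP rescue above about 67%, or every replicate alone reaching that limit, limit read from the data, passing the limit was not always enough; inconclusive = no clear call, values can overlap the other calls; inactive = mean under the limit and some replicate under it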;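 also: myotubes were challenged with 10 µM simvastatin during compound exposure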
ERp5 inh: blocks human ERp5 reductase activity on insulin; ERp5 insulin aggregation, absorbance 650 nm, 90 min; Q15084; inhibition, % at 9.99 µM; AID 651711; 350,000 compounds, 0.05% hits;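 active = mean replicate inhibition above about 25%, with every replicate also reaching it, limit read from the data, passing the limit was not always enough; inconclusive = only one of those two criteria met; inactive = neither criterion met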
Target sequence (Q15084 whole entry, looked up): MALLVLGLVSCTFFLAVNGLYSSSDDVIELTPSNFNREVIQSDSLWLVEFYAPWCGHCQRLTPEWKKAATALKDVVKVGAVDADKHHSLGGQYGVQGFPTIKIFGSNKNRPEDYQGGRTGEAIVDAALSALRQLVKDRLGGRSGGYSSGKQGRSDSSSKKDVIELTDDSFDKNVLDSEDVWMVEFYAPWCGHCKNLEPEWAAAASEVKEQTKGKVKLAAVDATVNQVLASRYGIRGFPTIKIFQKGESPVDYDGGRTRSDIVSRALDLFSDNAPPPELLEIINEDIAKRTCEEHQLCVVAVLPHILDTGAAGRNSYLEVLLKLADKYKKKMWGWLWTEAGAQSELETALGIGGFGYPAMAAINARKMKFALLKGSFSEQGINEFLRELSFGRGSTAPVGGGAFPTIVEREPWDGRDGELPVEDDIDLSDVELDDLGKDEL
Cneo AK release: causes C. neoformans cell lysis; adenylate kinase release luminescence, 4 h; normalised: neutral wells 0, clomiphene wells 100; lysis activity, % at 15 µM; 360,000 compounds, 0.2% hits; AID 651654;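 active = mean lysis activity across replicates of at least 80%, whatever share of replicates individually reach that level; inactive = mean lysis activity below 80%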
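Test system: log-phase Cryptococcus neoformans yeast cells. Input: 5 × 10^6 yeast cells/mL. Medium: fresh YPD growth medium. Doses: single dose. Incubation: static 4 h at 37 °C with compound, 1 h detection. Measured by: luminescent adenylate kinase detection reagent. Read-out: signal increase indicating cell lysis. Benchmarks: Clomiphene.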
F508del corr: correctors of CFTR F508del function in bronchial epithelial cells; CFBE cells, YFP halide quenching; stimulated with forskolin plus potentiator P3; % fluorescence drop versus neutral controls; activity (quench increase), % at 7.58 µM; 350,000 compounds, 0.36% hits; AID 720511;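 active = mean added fluorescence quench of at least 8% versus neutral control, with both replicates also reaching 8%; inconclusive = only one of the mean or replicate conditions met; inactive = mean below 8% and not both replicates reaching 8%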;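 also: cells transiently co-express mutant CFTR-F508del with the halide-sensitive YFP; corrector assay measuring rescue of mutant channel to the surface after 24 h compound exposure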
DENV2 CPE rescue: DENV2-induced cell death inhibition. DENV2-infected cells, cytopathic effect rescue, plate reader. CPE inhibition, % at 9.99 µM. 350,000 compounds, 1.7% hits. AID 651640; in the data active = CPE inhibition above about 20%, passing the limit was not always enough; inconclusive = no clear call, values can overlap the other calls; tested in BHK-21 cells;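 also: 0% = median of neutral control wells and 100% = median of positive control wells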
Numbers without * were called inactive; ? = inconclusive; . = not tested or not shown; ! = not confirmed by another sample.

SMILES	PDI turbidity	C2C12 statin	ERp5 inh	Cneo AK release	F508del corr	DENV2 CPE rescue
COc1cccc(-c2ccc([C@H]3[C@H](CO)N4C(=O)CN(C(=O)C5CCC5)C[C@@H]34)cc2)c1	.	.	-5	.	-1	19
COc1ccccc1NC(=S)NN=C(C)c1ccccn1	-1	-18	5	.	8.5*	-6
Cc1ccc(C)c(S(=O)(=O)NCC(=O)N2CCCC2)c1	-3	0	1	-1	4	0
C[C@@H]1CN([C@@H](C)CO)C(=O)CCCn2nncc2CO[C@H]1CN(C)Cc1cccc2c1OCCCO2	-12	-2	2	2	-3	45*!
COc1ccc(CN2CCC[C@]3(N[C@H](c4ccc(OC)cc4)[C@@H]4C(=O)N(C)C(=O)[C@@H]43)C2=O)cc1	2	6	4	-1	4	27*
Cc1noc(C)c1S(=O)(=O)Nc1ccc2c(c1)CC(=O)N([C@H](C)CO)C[C@H](C)[C@H](CN(C)C)O2	.	23	-6	-1	-1	-2
Cc1ccc(S(=O)(=O)Nc2ccc3c(c2)CC(=O)N([C@@H](C)CO)C[C@H](C)[C@H](CN(C)Cc2ccc(C(F)(F)F)cc2)O3)cc1	.	30	.	.	2	.
O=C(Nc1ccc(Cl)cn1)c1cccc2ccccc12	1	-55	2	8	13*	-2
Nc1ccn([C@H]2CS[C@@H](CO)O2)c(=O)n1	.	5	-2	-1	1	27*
O=C(c1ccc(F)cc1)N1CCC(C(=O)N2CCCc3ccccc32)CC1	3	2	4	0	-3	31*
CN1CCN(C(=O)C2=C[C@@H](c3ccc(C(F)(F)F)cc3)C[C@@H](OCc3ccc(CO)cc3)O2)CC1	3	25	6	5	-1	78*!
CCOc1ccc(NS(=O)(=O)c2ccc(C(=O)NCc3cccnc3)cc2)cc1	7	26	0	.	2	-3
COc1ccc(C(NC(C)=O)c2ccc3cccnc3c2O)c(OC)c1 (stereo not drawn)	9	22	.	4	.	.
CCC(=O)N1C[C@@H](C)[C@@H](OC)CN(C)C(=O)c2ccc(NC(=O)Nc3ccc(Cl)cc3)cc2OC[C@H]1C	.	12	6	-3	2	80*
CCCC(=O)N1CC2(C1)CN(C(=O)Nc1ccc(F)cc1)[C@@H](CO)c1c2c2ccc(OC)cc2n1C	.	.	3	.	-2	-10
O=C(CCC(=O)N1CCOc2ccc(Cl)cc21)N1CCN(c2ccccn2)CC1	.	0	1	0	8.3*	-3
C[C@@H]1CCCCO[C@H](CN(C)Cc2ccc(C(=O)O)cc2)[C@H](C)CN([C@@H](C)CO)C(=O)c2cc(NC(=O)Nc3ccc(C(F)(F)F)cc3)ccc2O1	-2	-3	7	6	-2	41*!
O=C(c1ccccc1F)N1CC2(C1)[C@H](c1ccccc1)[C@H](CO)N2CC1CC1	.	.	-2	.	0	-6
CCOC(=O)c1cccc(NC(=O)C2CCCO2)c1 (stereo not drawn)	-1	102*	.	0	.	.
COC(=O)[C@]1(Cc2ccccc2CN=[N+]=[N-])N=C(c2ccc(OCCCO)cc2)O[C@@H]1c1ccccc1	.	.	-6	-10	2	-2
C[C@H]1CN([C@@H](C)CO)C(=O)Cc2cc(NC(=O)C3CCCCC3)ccc2O[C@H]1CN(C)Cc1ccc(Cl)c(Cl)c1	.	22	-3	-4	4	?
CS(=O)(=O)N1[C@@H](C#N)[C@H](c2ccc(C#CC3CC3)cc2)[C@@H]1CO	.	9	0	0	3	-9
COc1cccc(-c2cn(CC[C@@H]3CC[C@H](NS(=O)(=O)Cc4ccccc4)[C@H](CO)O3)nn2)c1	.	2	-1	0	-5	-6
NS(=O)(=O)c1ccc(CCNC(=O)C2CCCN2C(=O)c2cccs2)cc1 (stereo not drawn)	9	12	-14	-1	-3	95*
COc1ccc(CN(C)C[C@@H]2OCCCC[C@H](C)Oc3ccc(NC(=O)CCCN(C)C)cc3C(=O)N([C@@H](C)CO)C[C@H]2C)cc1	.	.	3	.	-1	-7
SMILES	PDI turbidity	C2C12 statin	ERp5 inh	Cneo AK release	F508del corr	DENV2 CPE rescue
O=C(O)c1cccc(-c2csc(C(O)c3cccc(Cl)c3)n2)c1 (stereo not drawn)	-3	0	-13	1	1	46*
CCCCNc1c(-c2ccc(-c3ccc(C(C)=O)cc3)c(OC)c2)nc2cc(C)ccn12	5	-65	1	0	0	61*
CCCCn1c(N)c(N(CCC(C)C)C(=O)C2CC(=O)N(c3ccccc3OCC)C2)c(=O)[nH]c1=O (stereo not drawn)	-4	11	2	1	2	66*
OC[C@H]1Nc2ccc(-c3ccccc3)cc2[C@@H]2[C@H]1CCN2Cc1ccccc1F	.	-18	4	69	3	-26
COc1cc(C(=O)c2cocc2C(=O)c2ccc3c(c2)OCO3)cc(OC)c1OC	4	-74	2	-3	13*	-1
COc1ccc(C(C)=O)cc1Cn1c(C)c(C(=O)NCCC#N)sc1=O	-8	-6	-1	1	-2	71*
O=C1c2cccc3c(N4CCCCC4)ccc(c23)C(=O)N1CCO	14	10	.	-5	.	.
C[C@@H]1CCCCO[C@@H](CN(C)S(=O)(=O)c2ccccc2)[C@H](C)CN([C@H](C)CO)C(=O)c2cc(NC(=O)Nc3cccc4ccccc34)ccc2O1	.	.	-4	6	2	-1
O=C(c1ccncc1)N1CC2(C1)[C@H](c1ccccc1)[C@@H](CO)N2Cc1ccccn1	.	.	-1	.	-1	4
O=C(C1CCCC1)N1C[C@H]2[C@@H](c3ccccc31)[C@H](CO)N2C(=O)c1ccccc1	.	-7	-3	-4	0	-10
CCCNC(=O)Nc1ccc2c(c1)C(=O)N(C)[C@H]1CC[C@H](CC(=O)NC)O[C@@H]1CO2	.	13	.	-3	2	-5
O=C(C[C@H]1CC[C@@H]2[C@H](COC[C@@H](O)CN2S(=O)(=O)c2cccc(F)c2)O1)Nc1ccccc1	.	-11	.	1	1	?
CO[C@@H](CN(C)Cc1cc(F)ccc1F)[C@@H](C)CN([C@H](C)CO)S(=O)(=O)c1ccc(F)cc1	.	-10	-2	102*	-1	-6
O=C(C[C@H]1C[C@H]2c3cc(NC(=O)C4CCOCC4)ccc3O[C@H]2[C@@H](CO)O1)NCc1cc(F)ccc1F	.	0	-4	25	1	?
CO[C@@H]1CN(C)C(=O)c2ccc(NS(=O)(=O)c3cccc(F)c3)cc2OC[C@H](C)NC[C@@H]1C	.	-24	9	0	1	-9
CCNC(=O)C[C@@H]1CC[C@@H]2[C@@H](COc3ccc(NC(=O)Nc4cccc(OC)c4)cc3C(=O)N2C)O1	.	9	.	3	2	4
C[C@@H]1CN([C@@H](C)CO)C(=O)Cc2cc(NC(=O)CCN3CCOCC3)ccc2O[C@H]1CN(C)Cc1ccc(C(=O)O)cc1	.	-31	.	-1	5	3
